Experimental data collected from several papers.
Each line is one published result; the experiments were not run side by side.

Cc1ccc(C(CS(=O)(=O)c2ccccc2)=NNc2nc(C)c(N=Nc3cccc(C)c3)s2)cc1 — viability (SK-MEL-23; cell growth or viability, MTT; 25 µM, 48 h): 44%
CCCCc1cccc(-c2cnc3c(n2)CCCC3)c1 — IC50 (Haemonchus contortus; parasite motility; 48 h, larva): 23.3 µM
Cc1ccc(C(CS(=O)(=O)c2ccccc2)=NNc2nc(-c3ccc(OCCCCOc4ccc(-c5csc(NN=C(CS(=O)(=O)c6ccccc6)c6ccc(C)cc6)n5)cc4)cc3)cs2)cc1 — viability (SK-MEL-23; cell growth or viability, MTT; 100 µM, 48 h): 37.2%
CCc1cc(Nc2cc(=O)n(CCCCO)c(=O)[nH]2)ccc1C — MIC (Eggerthella lenta; microbial growth, agar dilution; 48 h): > 32 µg/mL
C[C@@H](Oc1cc(-c2cnn(C3CCNCC3)c2)cnc1N)c1c(Cl)ccc(F)c1Cl — inhibition (NCI-H2228; cell growth or viability, MTT; 5 µg/mL, 72 h): 85.2%
Cc1ccc(C(CS(=O)(=O)c2ccccc2)=NN=C2N=C(c3ccc(Br)cc3)CS2)cc1 — viability (SK-MEL-23; cell growth or viability, MTT; 6.3 µM, 48 h): 63.7%
CCCCOc1ccc(-c2cnc3c(n2)CCCC3)cc1 — IC50 (Haemonchus contortus; parasite motility; 48 h, larva): 6.9 µM
Cc1cc(Nc2ncc(Cl)c(Nc3ccccc3S(=O)(=O)C(C)C)n2)c(OC(C)C)cc1C1CCNCC1 — inhibition (NCI-H2228; cell growth or viability, MTT; 0.2 µg/mL, 72 h): 70.9%
O=C(Nc1ccccc1-c1ccc(F)c(F)c1)c1nccnc1C(F)(F)F — EC50 (Penicillium digitatum; microbial growth): > 100 µg/mL
CCCCOc1cccc(-c2cnc3c(n2)CCCC3)c1 — IC50 (Haemonchus contortus; parasite motility; 24 h, larva): ~49.5 µM
Cc1ccc(C(CS(=O)(=O)c2ccccc2)=NNC2=NC(=O)C(=NNc3ccccc3)S2)cc1 — viability (SK-MEL-23; cell growth or viability, MTT; 0.4 µM, 48 h): 50.5%
O=c1[nH]c(NCc2ccc(Cl)c(Cl)c2)nc2ncn(CCN3CCOCC3)c12 — MIC (Eggerthella lenta; microbial growth, agar dilution; 48 h): > 32 µg/mL
